Data set [1] is described as follows: melting temperature; fluorescence melt of hairpins on a sequencing array, two-state fit, raised by 9.35 °C to match UV melts. As to conditions: sodium 0.088 M. An outline of the steps: (§1)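 Melting temperature and folding enthalpy were derived from bootstrapped two-state fits. The fitted temperatures were raised by 9.35 °C to agree with UV melts, and four replicates were combined by inverse variance. The underlying data were Cy3 fluorescence images of library hairpins, with annealed Cy3 and quencher oligos, on a sequenced MiSeq flow cell in 50 mM Na-HEPES pH 8.0, 25 mM NaCl, taken in 2.5 °C steps up to 60 °C, normalised to pre-quench Cy3 and to control constructs.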

Data set [2] in a line: folding enthalpy; higher = less favourable; fluorescence melt of hairpins on a sequencing array, two-state fit. Conditions: sodium 0.088 M. The procedure, abridged:
as §1

As for GCGCCTCGAAAGAGACGC (((.(((....))).))), the Tm in data set [1] stood at 59.4 °C. In addition, the folding enthalpy in data set [2] is -107 kJ/mol.
Turning to GATCGGCCGACCGATC ((((((....)))))), the Tm in data set [1] turned out to be 57.9 °C. For the same sequence, in data set [2], the folding enthalpy was -145 kJ/mol.
As to GCGTAGCGAAAGCCAGGC ((.(.((....)).).)), the Tm in data set [1] amounted to 31.1 °C. Also, the folding enthalpy in data set [2] is -21.2 kJ/mol.
For the sequence GGTCCGTCGAAAGACACC (((..(((....)))))), in data set [1], the Tm is 27.5 °C. Besides, in data set [2], the folding enthalpy was -59 kJ/mol.
Regarding GACCGCCGAAAGGCGTC (((.(((....)))))), in data set [1], the Tm turned out to be 45.4 °C. Also, the folding enthalpy in data set [2] was -36.4 kJ/mol.
For GGTAAGCCGAAAGGCACC (((..(((....)))))) the same measures were 42 °C and -64.3 kJ/mol.
For GTCGCCGAAAGGCAAGAC ((((((....)))..))), in data set [1], the Tm amounted to 49.8 °C. In data set [2], the folding enthalpy is -64.4 kJ/mol.
On to GTCCTTGGAAACAAGGGC (.(((((....))))).), for which the Tm in data set [1] was found to be 52.3 °C. Moreover, in data set [2], the folding enthalpy is -153 kJ/mol.
The like results for GTGATCGAAAGATCCCAC ((((((....)))..))) were, in that order, 32.4 °C and -44.7 kJ/mol.
Consider GTTGGAGGAAACTCCAAC (((((((....))))))), for which, in data set [1], the Tm turned out to be 60.8 °C. For the same sequence, in data set [2], the folding enthalpy was -151 kJ/mol.
Regarding GCAGTAGGAAACTATTGC (((.(((....))).))), the Tm in data set [1] was found to be 42.6 °C. Also, the folding enthalpy in data set [2] was -112 kJ/mol.
With GCACGGCGAAAGCTATGC (((..((....))..))), in data set [1], the Tm was 42.1 °C. In addition, in data set [2], the folding enthalpy was -83.5 kJ/mol.
For GCGCAGGGAAACCTGTGC ((.((((....)))).)) the same measures were 57.7 °C and -117 kJ/mol.
The like results for GCACCTGCGAAAGCATGC (((..(((....)))))) were, in that order, 33.6 °C and -38.3 kJ/mol.
For the sequence GAGATTCCGAAAGGACTC (((..(((....)))))), in data set [1], the Tm turned out to be 30.5 °C. Moreover, the folding enthalpy in data set [2] is -51 kJ/mol.
The like results for GATCGGAAGCCCGATC ((((((....)))))) were, in that order, 54.1 °C and -153 kJ/mol.
With GATCCACCACTGGATC ((((((....)))))), the Tm in data set [1] was 49.4 °C. For the same sequence, the folding enthalpy in data set [2] was -154 kJ/mol.
GTAAGGGGAAACCCCTAC (((.(((....))).))): in data set [1], the Tm was 39 °C. Besides, the folding enthalpy in data set [2] was -70.8 kJ/mol.
Regarding GGCTCAGGAAACCGAGCC (((((.(....).))))), in data set [1], the Tm worked out at 54.5 °C. In data set [2], the folding enthalpy is -205 kJ/mol.
Regarding GCTACGCGAAAGCGCAGC (((.(((....))).))), in data set [1], the Tm worked out at 55.7 °C. Besides, in data set [2], the folding enthalpy was -136 kJ/mol.
The like results for GGGGGAGGAAACTCCTCC ((.((((....)))).)) were, in that order, 53.4 °C and -92.2 kJ/mol.
Regarding GCCGTCGAAAGACGTGGC ((((((....)))..))), in data set [1], the Tm worked out at 58.8 °C. The folding enthalpy in data set [2] is -59.1 kJ/mol.
Take GCGTCGATACGC ((((....)))): in data set [1], the Tm came to 52.2 °C. The folding enthalpy in data set [2] was -80.2 kJ/mol.
Turning to GAGTTCCGAAAGGACCTC (((.(((....))).))), the Tm in data set [1] worked out at 47.2 °C. Also, in data set [2], the folding enthalpy was -120 kJ/mol.
As to GACTGAGGAAACTTAGTC ((((.((....)).)))), the Tm in data set [1] came out at 39.4 °C. Also, in data set [2], the folding enthalpy was -110 kJ/mol.
On to GATGCAGGAAACCGCATC (((((.(....).))))), for which the Tm in data set [1] amounted to 49.9 °C. The folding enthalpy in data set [2] is -140 kJ/mol.
Consider GAGGCTACGAAAGTACTC (((..(((....)))))), for which the Tm in data set [1] is 23.8 °C. The folding enthalpy in data set [2] is -42.7 kJ/mol.
For GCCGTGCGAAAGCGCAGC ((.(.((....)).).)) the same measures were 49.1 °C and -54.2 kJ/mol.
GATTGAGGAAACTTGATC (((..((....))..))): the Tm in data set [1] amounted to 22.4 °C. Also, in data set [2], the folding enthalpy is -32 kJ/mol.
For GCGTTCGGAAACGGACGC ((((.((....)).)))) the same measures were 64 °C and -168 kJ/mol.
As for GCACTAGGAAACTAGTAC (.(((((....))))).), the Tm in data set [1] was 31 °C. Besides, the folding enthalpy in data set [2] is -87 kJ/mol.
For GTGGGAGGAAACCCCCAC (((((.(....).))))), the Tm in data set [1] turned out to be 50.3 °C. For the same sequence, in data set [2], the folding enthalpy was -163 kJ/mol.
Consider GCCGGTGGAAACACCAGC ((.((((....)))).)), for which the Tm in data set [1] worked out at 48.4 °C. Also, the folding enthalpy in data set [2] was -90.1 kJ/mol.
With GACACCGAAAGGTCAGTC ((((((....)))..))), in data set [1], the Tm was 35.9 °C. Besides, the folding enthalpy in data set [2] was -52.4 kJ/mol.
Take GATCCGGCTCGGATC ((((((...)))))): the Tm in data set [1] turned out to be 59.7 °C. For the same sequence, the folding enthalpy in data set [2] is -166 kJ/mol.
For the sequence GCAACCGAAAGGTTCTGC ((((((....)))..))), in data set [1], the Tm is 41.8 °C. In data set [2], the folding enthalpy was -62.4 kJ/mol.
Take GATCATGCGGATGATC ((((((....)))))): the Tm in data set [1] is 47 °C. Besides, the folding enthalpy in data set [2] was -143 kJ/mol.
In the case of GCGACCGGAAACGGCCGC (((.(((....))).))), the Tm in data set [1] is 65.1 °C. For the same sequence, in data set [2], the folding enthalpy is -108 kJ/mol.
On to GTACCGGGAAACCGACAC ((..(((....)))..)), for which the Tm in data set [1] is 22.9 °C. For the same sequence, the folding enthalpy in data set [2] is -35.2 kJ/mol.
As to GCTCCGCGAAAGCGAAGC (((.(((....))).))), the Tm in data set [1] worked out at 56.4 °C. The folding enthalpy in data set [2] was -121 kJ/mol.
The like results for GTTCCACGAAAGTGAAC (((.(((....)))))) were, in that order, 41.8 °C and -73.9 kJ/mol.
As to GGTAAAGAAATTTACC ((((((....)))))), the Tm in data set [1] stood at 40.1 °C. For the same sequence, the folding enthalpy in data set [2] is -109 kJ/mol.
Turning to GACAACGAAAGTTTCGTC ((((((....)))..))), in data set [1], the Tm amounted to 32.8 °C. Also, the folding enthalpy in data set [2] is -59.2 kJ/mol.
GGCAGCGAAAGCTAGGCC ((((((....)))..))): in data set [1], the Tm was determined as 55.3 °C. In addition, the folding enthalpy in data set [2] is -120 kJ/mol.
As to GATCGCCTACGCGATC ((((((....)))))), the Tm in data set [1] is 67.4 °C. The folding enthalpy in data set [2] was -165 kJ/mol.
On to GGCACGCCGAAAGGCGCC (((..(((....)))))), for which the Tm in data set [1] worked out at 40.3 °C. Further, the folding enthalpy in data set [2] is -27 kJ/mol.
As for GACACGGGAAACCGTACC (..((((....))))..), in data set [1], the Tm amounted to 27.9 °C. For the same sequence, in data set [2], the folding enthalpy was -33.9 kJ/mol.
For GATCTAGCCCTAGATC ((((((....)))))) the same measures were 45.6 °C and -155 kJ/mol.
The like results for GCTACGCGAAAGCCTTGC ((.(.((....)).).)) were, in that order, 29.6 °C and -41.2 kJ/mol.
For GGCTGCGCGAAAGCGGCC (((..(((....)))))) the same measures were 60.3 °C and -80.4 kJ/mol.
As for GATCATACACATGATC ((((((....)))))), the Tm in data set [1] stood at 47.2 °C. Further, in data set [2], the folding enthalpy was -151 kJ/mol.
Regarding GCTATGCGAAAGCATCGC ((.((((....)))).)), the Tm in data set [1] stood at 55.3 °C. The folding enthalpy in data set [2] was -94.1 kJ/mol.
GTGCGAGGAAACTCACAC (((.(((....))).))): the Tm in data set [1] was determined as 45.8 °C. Also, in data set [2], the folding enthalpy was -143 kJ/mol.
For GGTTCGACGAAAGTCACC (((..(((....)))))), the Tm in data set [1] was 24.9 °C. The folding enthalpy in data set [2] was -49.7 kJ/mol.
Consider GATCCTCTGGAGGATC ((((((....)))))), for which, in data set [1], the Tm was 58.3 °C. Moreover, the folding enthalpy in data set [2] is -165 kJ/mol.

For the origin of these results see the array DNA melting data of Ke et al. (doi:10.1101/2024.01.08.574731).
